# Hits are enriched below; roughly 3.7% of the tested compounds scored in any of these assays.
# KCNQ1 pot: potentiates or activates the human KCNQ1 potassium channel; P51787; CHO-K1 KCNQ1, thallium flux FluxOR fluorescence; hits give high values; B-score at 10 µM; hit rate 0.35% among 310,000;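 active = fluorescence ratio B-score, a plate-corrected score, at least three library SD, with initial intensity B-score within 5 SD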
#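 System: CHO-K1 cells stably expressing KCNQ1 / Medium: assay buffer for compound exposure, DMSO matched across wells / Reagent: thallium- and potassium-containing depolarizing buffer / Compound: one concentration, matched DMSO / Incubation: 20 min compound pretreatment at room temperature / Measured by: kinetic FluxOR fluorescence, 10 s baseline plus 110 s post-stimulus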
# KCNK3 inh: human KCNK3 channel inhibition, primary screen; O14649; CHO-KCNK3 thallium flux, FluxOR fluorescence; hits give low values; B-score at 10 µM; hit rate 0.84% among 340,000; AID 602410;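 active = B-score under library mean minus 4 SD, starting fluorescence ratio at most library mean plus 5 SD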;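 also: more negative B-score means stronger inhibition of thallium flux through KCNK3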
# Target sequence (O14649 whole entry, looked up): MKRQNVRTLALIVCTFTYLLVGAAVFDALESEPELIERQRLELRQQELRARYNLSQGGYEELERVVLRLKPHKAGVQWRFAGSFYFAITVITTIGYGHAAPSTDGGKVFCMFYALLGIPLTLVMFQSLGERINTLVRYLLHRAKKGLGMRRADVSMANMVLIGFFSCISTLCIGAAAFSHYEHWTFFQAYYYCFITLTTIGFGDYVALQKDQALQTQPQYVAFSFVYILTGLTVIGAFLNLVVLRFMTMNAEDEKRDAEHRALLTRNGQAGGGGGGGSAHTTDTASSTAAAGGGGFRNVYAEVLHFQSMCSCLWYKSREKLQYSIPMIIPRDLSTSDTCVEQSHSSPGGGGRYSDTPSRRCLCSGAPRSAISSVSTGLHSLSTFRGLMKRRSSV
# KCNK9 block: blocks the human KCNK9 two-pore domain potassium channel; B-score at 10 µM; AID 488922; Q9NPC2; HEK293 KCNK9, FluxOR thallium flux fluorescence; hits give low values; hit rate 1.2% among 310,000;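 active = ratio B-score over 3 SD below the library mean, with starting fluorescence within 5 SD of its mean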;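 also: negative B-score means less thallium flux so channel inhibition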
# hERG protect: shields human hERG channel from block by proarrhythmic agents | Q12809 | CHO-hERG, FluxOR thallium flux, dofetilide IC70 present | activation (rescue from dofetilide block), less the hit threshold, % at 10 µM | hit rate 0.51% among 310,000 | AID 1511;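 active = activation above the mean of controls blocked by dofetilide plus 5 SD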;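 also: thallium influx through hERG after potassium depolarization seen as dye fluorescence rise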
# Kir21 block: blocks the mouse Kir2.1 inward-rectifier potassium channel. HEK293-Kir2.1, FluxOR thallium flux fluorescence; hits give low values. hit rate 0.85% among 310,000. P35561. B-score at 10 µM;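 active = fluorescence ratio B-score at or below minus 3 SD of library scores, with starting-brightness B-score within 2 SD, cut at about -4.2 in these data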;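 also: channel flux triggered by added potassium and thallium sulfate stimulus; B-score of peak minus minimum fluorescence over baseline after thallium stimulus; more negative B-score means stronger Kir2.1 block with less thallium influx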
# KCNQ1 block: blocks the human KCNQ1 potassium channel; hit rate 1.3% among 310,000; P51787; AID 2642; CHO-K1 KCNQ1, FluxOR thallium flux fluorescence; hits give high values; B-score at 10 µM;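 active = compounds whose thallium flux B-score, printed positive for inhibition, exceeds three library SD while starting fluorescence stays within three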;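 also: channel opened by potassium depolarization with thallium stimulus after 20 min compound exposure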
# A number is an active result; n = inactive; x = no result given.
SMILES,KCNQ1 pot,KCNK3 inh,KCNK9 block,hERG protect,Kir21 block,KCNQ1 block
COC(=O)/C=C/c1ccccc1CN1[C@@H](CC(=O)OC)c2ccccc2S1(=O)=O,x,n,x,x,x,x
O=C(CN1CCOCC1)Nc1ccccc1Sc1ccc(Cl)cc1,n,n,n,n,-5.2,n
Cn1cc(/C=C2\SC(=S)N(NC(=O)c3ccccc3)C2=O)c2ccccc21,n,n,n,9.5,n,n
COc1ccc(Cl)cc1NC(=S)NCCSc1ccc(C)cc1,n,n,-8.1,n,n,n
CCOCCOCN(C#N)c1nc(OC)nc(N(C)C)n1,n,n,n,49,n,n
CC1=CC(=C(C#N)c2nc3ccccc3s2)C=C(C)N1Cc1ccco1,n,-13,n,n,n,n
CN[C@@H]1CC[C@H](c2ccc(Cl)c(Cl)c2)c2ccccc21,n,n,n,x,-5.83,n
COc1ccc(NC(=O)CSCC(=O)Oc2c(OC)cccc2OC)cc1,n,n,n,n,n,n
COc1ccc(-c2noc(CSc3nnc(CCc4ccccc4)n3-c3ccccc3)n2)cc1OC,n,-9.66,n,n,n,n
COc1ccc(-c2csc(NC(C)c3nc4cc(Cl)c(N5CCCCC5)cc4n3CCOCCO)n2)cc1 (configuration not stated),n,n,n,n,n,n
Cc1cc(Br)ccc1NC(=S)Nc1cccc([N+](=O)[O-])c1,n,n,n,n,n,10
O=C(NC1CCCCC1)C(=O)c1c[nH]c2ccccc12,n,n,n,n,n,n
COc1cc(CNCc2cccc3ccccc23)cc(OC)c1,n,n,n,n,-4.7,n
CCOc1ccccc1NC(=O)c1cccc(S(=O)(=O)N(Cc2ccccc2)c2ccccc2OC)c1,n,n,-6.86,n,n,n
Cc1ccc(-c2nc(=S)c3c(n2Cc2ccco2)CC(C)(C)OC3)cc1,12,n,n,n,n,n
O=C(Nc1cc(Sc2nc3ccccc3s2)cc([N+](=O)[O-])c1)c1ccccc1,n,n,n,n,n,11
O=C(CCn1c(=O)oc2ccccc21)Nc1nc2ccccc2s1,n,n,-7.2,n,n,n
CCN(c1nc(C)cc(OC)n1)S(=O)(=O)c1ccccc1,n,n,n,n,-6.6,n
CS(=O)(=O)N(CC(=O)NCCSCc1ccco1)c1ccc(Cl)cc1,n,n,n,n,n,n
C#Cc1ccc(CN2CCC(C(=O)Nc3ccc(Oc4ccccc4)nc3)CC2)cc1,n,n,n,n,n,6
CCc1ccc(C(=O)CSC2=C(C#N)C(c3ccco3)C(C(C)=O)=C(C)N2)cc1 (configuration not stated),n,x,-11,n,n,n
COc1ccc(CCN(C)C(=O)c2c(C)noc2C)cc1OC,x,n,x,x,x,x
Cc1cc(N/N=C\c2ccccc2)nc(-c2ccccc2O)n1,n,n,n,n,n,n
CCN1CCN(c2cc(C(C)C)nc3c(-c4ccccc4)c(C)nn23)CC1,n,n,n,n,-8.11,n
CN(C(=O)CSc1nnc(-c2ccc(OC(F)F)cc2)n1N)C1CCS(=O)(=O)C1 (configuration not stated),n,n,n,n,n,n
SMILES,KCNQ1 pot,KCNK3 inh,KCNK9 block,hERG protect,Kir21 block,KCNQ1 block
O=C(CN1CCCC1)Nc1ccccc1Sc1ccccc1,n,n,n,n,-4.2,n
CCC1(C(=O)c2ccc(Cl)cc2)C2c3ccccc3OC(=O)C21C(=O)Nc1ccccc1 (configuration not stated),n,n,n,n,n,n
O=C(CN1CCCC1c1cccs1)Nc1cccc(S(=O)(=O)N2CCCC2)c1 (configuration not stated),x,n,x,x,x,x
O=C(O)CC1(CC(=O)Nc2cc(C(F)(F)F)cc(C(F)(F)F)c2)CCCCC1,n,n,n,n,n,7
COCC1CCCCN1C(=O)c1cccc(OC2CCN(S(C)(=O)=O)CC2)c1 (configuration not stated),n,n,n,n,n,n
Cc1nc(NN)nc(NCc2ccccc2)n1,n,n,n,7.1,n,n
CC(C)CN(CC(C)C)C(=O)CN1C(=O)NC2(CCCc3ccccc32)C1=O (configuration not stated),n,n,n,n,n,n
CCNc1nc(NC(C)C)nc(N(C#N)CCOc2ccc(Cl)cc2Cl)n1,n,-11,-7.5,n,n,n
Cc1nc(NCCc2ccccc2)c2nnn(Cc3ccccc3Cl)c2n1,n,n,n,n,n,n
Fc1cccc2sc(Nc3nnc(-c4ccccc4)o3)nc12,66,n,n,51,n,n
Cc1noc(C)c1CSc1ccccc1C(=O)N(C)CC(=O)Nc1cccc(F)c1,n,n,n,n,n,n
O=C(NC1CCCc2c1cnn2-c1ccccc1F)c1ccccc1N1CCOCC1 (configuration not stated),n,n,n,n,n,n
Cc1ccc(S(=O)(=O)NCc2c(-c3ccccc3)noc2C)cc1,n,n,n,n,-4.27,n
Cc1nn(C)c(C)c1/C=N/NC(=O)C(C)(C)Oc1ccc(Cl)cc1,n,n,n,n,n,n
O=C(NCc1ccncc1)Nc1cccc(Cl)c1,n,n,n,n,n,n
Cc1ccc(OCc2cc(C(=O)N3CCCC3)no2)cn1,n,n,n,n,n,n
CN(CCc1ccccc1)C(=O)c1ccc(NC(=O)Cc2ccc(NC(=O)C3CCN(S(=O)(=O)c4cccc([N+](=O)[O-])c4)CC3)cc2)cc1,x,n,x,x,x,x
O=C(NCc1ccncc1)c1cccc(S(=O)(=O)Nc2ccc(SC(F)F)cc2)c1,n,n,n,n,n,n
COc1ccccc1C(=O)NNC(=O)C(=O)NC(C)(C)C,9,n,n,7.4,n,n
O=C(C1=C[C@@H](c2ccc(Br)cc2)C[C@@H](OCCCCO)O1)N1CCN(Cc2ccc3c(c2)OCO3)CC1,n,n,n,n,n,n
Cc1ccc(O)c(NC(=O)c2cc(-c3cccs3)on2)c1,n,n,n,n,n,n
CN(CC(=O)Nc1ccc(Cl)cc1)CC(=O)Nc1cccc(Br)c1,n,n,n,n,n,n
Cc1ccccc1S(=O)(=O)NC(=NCc1ccc(F)cc1)c1ccccc1,x,-9.3,x,x,x,x
Cc1ccc(C)c(NC(=O)CN(C)C(=O)Cn2c(=O)oc3ccccc32)c1,n,n,n,n,n,n
COC(=O)C1=C(C)N(CC2CC2)C(=NCc2cccc(Cl)c2)N[C@H]1c1ccccc1,n,n,n,n,-4.6,n
CCN(CC1COc2ccccc2O1)C(=O)c1ccc(Cl)c(S(=O)(=O)N2CC(C)OC(C)C2)c1 (configuration not stated),n,n,n,n,n,n
Cn1nnnc1SCC(=O)N1c2ccccc2Sc2ccc(Cl)cc21,x,-10,x,x,x,x
CC(C)n1nc(C(=O)N2CCN(S(=O)(=O)c3cccs3)CC2)c2ccccc2c1=O,n,x,n,n,n,n
CCN1CCN(CCCNC(=O)CCC(=O)N2CCOc3ccccc32)CC1,n,n,n,n,n,n

# Compound activity from PubChem.
